Results reported in ChEMBL document CHEMBL1130280, “2-(1-Naphthyloxy)ethylamines with enhanced affinity for human 5-HT1D beta (h5-HT1B) serotonin receptors” (J Med Chem, 1997).

Experiments:
[1] = target: 5-hydroxytryptamine receptor 1B (Homo sapiens, UniProt P28222); experiment: Agonist activity to the human recombinant 5-hydroxytryptamine 1B receptor; format: functional
Outline: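 CHO Pro 5 cells stably transfected with human recombinant 5-HT1Dβ receptors. Compound was added to the culture medium for 30 min at 37 °C. The reaction was stopped with cold ethanolic 5 mM EDTA (2:1 v/v), and extracted cAMP was quantified by enzyme immunoassay, with serotonin as the reference agonist.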

[2] = target: T1, 5-hydroxytryptamine receptor 1D (Homo sapiens, UniProt P28221); experiment: Compound was tested for its binding affinity against human recombinant 5-hydroxytryptamine 1D receptor alpha for comparison purpose.
T1 sequence (P28221 whole entry): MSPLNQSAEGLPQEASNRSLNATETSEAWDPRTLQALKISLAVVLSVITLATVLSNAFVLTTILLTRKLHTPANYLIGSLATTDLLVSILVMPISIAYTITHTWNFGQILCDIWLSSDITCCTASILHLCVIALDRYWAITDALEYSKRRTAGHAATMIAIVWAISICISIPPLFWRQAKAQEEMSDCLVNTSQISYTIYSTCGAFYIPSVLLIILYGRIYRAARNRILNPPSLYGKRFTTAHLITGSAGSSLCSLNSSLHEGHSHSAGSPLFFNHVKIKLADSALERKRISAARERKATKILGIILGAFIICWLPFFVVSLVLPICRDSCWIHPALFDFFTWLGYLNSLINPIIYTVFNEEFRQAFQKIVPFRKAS

[3] = target: T1, 5-hydroxytryptamine receptor 1D; experiment: Compound was tested for its agonist activity against human 5-hydroxytryptamine 1D receptor alpha for comparison purpose.; format: functional
[4] = target: T1, 5-hydroxytryptamine receptor 1D; experiment: Compound was tested for its agonist activity against human recombinant 5-hydroxytryptamine 1D receptor alpha for comparison purpose.; format: functional

Sequence of 5-hydroxytryptamine receptor 1B (P28222 whole entry): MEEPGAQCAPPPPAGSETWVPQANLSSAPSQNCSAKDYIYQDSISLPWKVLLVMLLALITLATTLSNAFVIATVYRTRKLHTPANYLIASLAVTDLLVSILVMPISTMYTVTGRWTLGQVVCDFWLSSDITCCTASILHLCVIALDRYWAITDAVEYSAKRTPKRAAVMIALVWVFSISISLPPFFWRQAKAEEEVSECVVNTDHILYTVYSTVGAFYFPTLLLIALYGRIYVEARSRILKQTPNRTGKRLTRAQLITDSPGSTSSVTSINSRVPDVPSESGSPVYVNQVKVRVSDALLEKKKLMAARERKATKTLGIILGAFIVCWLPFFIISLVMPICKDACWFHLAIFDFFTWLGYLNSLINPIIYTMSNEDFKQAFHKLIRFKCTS

Ki [1] [nM] | SMILES | other results
> 10000 | CN(C)CCCOc1ccccc1 | –
66 | CCNCCOc1cccc2ccccc12 | –
5960 | CNCCOc1ccccc1 | Ki [2]: 1800 nM
470 | CN(C)CCCCOc1cccc2ccccc12 | –
1200 | CCCN(C)CCCOc1ccccc1C1CCCC1 | Ki [2]: 143 nM
255 | CN(C)CCCOc1cccc2ccccc12 | –
3450 | CNCCCOc1ccccc1 | –
200 | CCCNCCOc1cccc2ccccc12 | –
1230 | CCCCN(CC)CCOc1cccc2ccccc12 | Ki [2]: 112 nM
26 | CNCCOc1cccc2ccccc12 | Ki [3]: 34 nM
120 | CC(C)NCCOc1cccc2ccccc12 | –
94 | CN(C)CCOc1cccc2ccccc12 | –
1120 | CC(C)NCCOc1cccc2[nH]ccc12 | –
7660 | CC(C)NCCCOc1cccc2ccccc12 | –
> 10000 | CN(C)CCCNc1ccccc1 | –
> 10000 | CC(C)NCCCOc1cccc2[nH]ccc12 | –
425 | CCCN(C)CCOc1ccccc1C1CCCC1 | Ki [2]: 82 nM
260 | CN(CCOc1cccc2ccccc12)Cc1ccccc1 | Ki [2]: 590 nM
750 | CCCN(C)CCOc1cccc2ccccc12 | Ki [2]: 103 nM
316 | CNCCOc1cccc(C)c1C | –
2680 | CCCCN(CCCC)CCOc1cccc2ccccc12 | –
107 | OCCNCCOc1cccc2ccccc12 | Ki [4]: 68 nM
100 | NCCOc1cccc2ccccc12 | –
290 | NCCCOc1cccc2ccccc12 | –

SMILES | Ki [1] [nM] | other results
CC(C)NCC(O)COc1cccc2[nH]ccc12 (racemic) [PINDOLOL] | > 10000 | –
CC(C)NCC(O)COc1cccc2[nH]ccc12 (single isomer, unassigned; (-)) [PINDOLOL] | 2600 | –
